Assay results published in ChEMBL document CHEMBL4196014, “Highly convergent synthesis and antiviral activity of (E)-but-2-enyl nucleoside phosphonoamidates” (Eur J Med Chem, 2018).
Active and inactive are the calls of the source. The calls are words filed in the database; no cut-off is given here.

How the values were obtained:
Human betaherpesvirus 5 [1] = experiment: Antiviral activity against Human cytomegalovirus AD169 infected in HEL cells assessed as reduction in viral cytopathic effect; format: functional, organism-based; conditions: Human betaherpesvirus 5, AD169, HEL
Summary of the method: (§1)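 Confluent cell monolayers were infected with 100 CCID50 of virus (1 CCID50 is the dose infecting 50% of cultures) with test compound at varying concentrations (100, 20, … μM). CPE was scored once it was complete in untreated infected controls.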

[2] = test system: Vesicular stomatitis virus; experiment: Antiviral activity against Vesicular stomatitis virus infected in human HeLa cells assessed as reduction in viral cytopathic effect; format: functional, organism-based; summary of the method: as §1
[3] = Cytotoxicity against HEL cells assessed as alteration of cell morphology by microscopic method; format: cell-based; conditions: human
Summary of the method: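 MCC is the lowest compound concentration giving a microscopically visible alteration of cell morphology.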

Human alphaherpesvirus 1 [4] = experiment: Antiviral activity against thymidine kinase deficient acyclovir-resistant Human simplex virus 1 KOS infected in HEL cells assessed as reduction in viral cytopathic effect; format: functional, organism-based; conditions: Human alphaherpesvirus 1, KOS; summary of the method: as §1
Influenza B virus = experiment: Antiviral activity against Influenza B virus infected in MDCK cells assessed as reduction in viral cytopathic effect; format: functional, organism-based
Summary of the method: (§2)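 Nearly confluent MDCK cultures were infected with 100 CCID50 of virus with compound at varying concentrations (100, 20, … μM). CPE was scored when complete in untreated infected controls.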

Human betaherpesvirus 5 [5] = experiment: Antiviral activity against Human cytomegalovirus Davis infected in HEL cells assessed as reduction in viral cytopathic effect; format: functional, organism-based; conditions: Human betaherpesvirus 5, Davis; summary of the method: as §1
Sindbis virus = experiment: Antiviral activity against Sindbis virus infected in African green monkey Vero cells assessed as reduction in viral cytopathic effect; format: functional, organism-based; summary of the method: as §1
Human alphaherpesvirus 3 [6] = experiment: Antiviral activity against thymidine kinase deficient Varicella zoster virus 07/1 infected in HEL cells assessed as reduction in viral plaque formation; format: functional, organism-based; conditions: Human alphaherpesvirus 3, 07/1, HEL
Summary of the method: (§3)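 Confluent cultures were inoculated with 20 PFU of virus with compound at varying concentrations (100, 20, … μM). Plaques were counted once plaque formation was complete in untreated infected controls.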

[7] = test system: Human immunodeficiency virus 1; experiment: Antiviral activity against Human immunodeficiency virus 1 LAV1 infected in primary human PBM cells after 6 days by reverse transcriptase activity-based assay; format: functional, organism-based
Human alphaherpesvirus 1 [8] = experiment: Antiviral activity against Human simplex virus 1 KOS infected in HEL cells assessed as reduction in viral cytopathic effect; format: functional, organism-based; conditions: Human alphaherpesvirus 1, KOS; summary of the method: as §1
[9] = test system: Respiratory syncytial virus; experiment: Antiviral activity against Respiratory syncytial virus infected in human HeLa cells assessed as reduction in viral cytopathic effect; format: functional, organism-based; summary of the method: as §1
Coxsackievirus B4 [10] = experiment: Antiviral activity against Human coxsackievirus B4 infected in human HeLa cells assessed as reduction in viral cytopathic effect; format: functional, organism-based; summary of the method: as §1
HEL = experiment: Cytostatic activity against HEL cells after 3 days by Coulter counting method; format: cell-based; conditions: human, 72 h
Summary of the method: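 HEL cells were seeded at 5 × 10^3 cells/well and grown for 24 h, then given medium with graded compound concentrations. After 3 days at 37 °C, cells were counted with a Coulter counter.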

[11] = test system: Mammalian orthoreovirus 1; experiment: Antiviral activity against Reovirus-1 infected in African green monkey Vero cells assessed as reduction in viral cytopathic effect; format: functional, organism-based; summary of the method: as §1
Vaccinia virus = experiment: Antiviral activity against Vaccinia virus infected in HEL cells assessed as reduction in viral cytopathic effect; format: functional, organism-based; conditions: Orthopoxvirus vaccinia; summary of the method: as §1
Influenza A virus H3N2 = experiment: Antiviral activity against Influenza A virus H3N2 infected in MDCK cells assessed as reduction in viral cytopathic effect; format: functional, organism-based; summary of the method: as §2
Influenza A virus = experiment: Antiviral activity against Influenza A virus (H1N1) infected in MDCK cells assessed as reduction in viral cytopathic effect; format: functional, organism-based; summary of the method: as §2
Human alphaherpesvirus 2 = experiment: Antiviral activity against Human simplex virus 2 G infected in HEL cells assessed as reduction in viral cytopathic effect; format: functional, organism-based; conditions: Human alphaherpesvirus 2, strain G; summary of the method: as §1
Human alphaherpesvirus 3 [12] = experiment: Antiviral activity against Varicella zoster virus Oka infected in HEL cells assessed as reduction in viral plaque formation; format: functional, organism-based; conditions: Human alphaherpesvirus 3, strain Oka vaccine; summary of the method: as §3
Coxsackievirus B4 [13] = experiment: Antiviral activity against Coxsackievirus B4 infected in African green monkey Vero cells assessed as reduction in viral cytopathic effect; format: functional, organism-based; summary of the method: as §1
Human respirovirus 3 = experiment: Antiviral activity against Human parainfluenza virus 3 infected in African green monkey Vero cells assessed as reduction in viral cytopathic effect; format: functional, organism-based; summary of the method: as §1
[14] = Selectivity index, ratio of CC50 for HEL cells to EC50 for Varicella zoster virus Oka infected in HEL cells; format: toxicity, cell-based; conditions: human, read-out: Ratio CC50/EC50
Summary of the method: (§4)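 SI is CC50 divided by EC50. CC50 comes from the 3-day HEL Coulter-counter growth assay. EC50 comes from the VZV plaque-reduction assay (20 PFU inoculum).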

[15] = Selectivity index, ratio of CC50 for HEL cells to EC50 for thymidine kinase deficient Varicella zoster virus 07/1 infected in HEL cells; format: toxicity, cell-based; conditions: human, read-out: Ratio CC50/EC50; summary of the method: as §4

Compound | EC50 (Human betaherpesvirus 5 [1]) [µM] | Activity [2] | MCC [3] [µM] | EC50 (Human alphaherpesvirus 1 [4]) [µM] | Activity (Influenza B virus) | EC50 (Human betaherpesvirus 5 [5]) [µM] | Activity (Sindbis virus) | EC50 (Human alphaherpesvirus 3 [6]) [µM] | Activity [7] | EC50 (Human alphaherpesvirus 1 [8]) [µM] | Activity [9] | Activity (Coxsackievirus B4 [10]) | CC50 (HEL) [µM] | Activity [11] | EC50 (Vaccinia virus) [µM] | Activity (Influenza A virus H3N2) | Activity (Influenza A virus) | EC50 (Human alphaherpesvirus 2) [µM] | EC50 (Human alphaherpesvirus 3 [12]) [nM] | Activity (Coxsackievirus B4 [13]) | further results
CCCCCCCCCCCCCCCOCCCOP(=O)(O)C/C=C/Cn1cc(C)c(=O)[nH]c1=O | > 39 | inactive | 184 | > 37 | inactive | 13.5 | inactive | 20.5 | inactive | > 37 | inactive | inactive | 76 | inactive | > 37 | inactive | inactive | > 37 | 19400 | inactive | Activity (Human respirovirus 3): inactive
Cc1cn(C/C=C/CP(=O)(OCOC(=O)C(C)(C)C)OCOC(=O)C(C)(C)C)c(=O)[nH]c1=O | > 41 | inactive | ≥ 100 | – | inactive | > 41 | inactive | 0.43 | inactive | – | inactive | inactive | 36.4 | inactive | 30.7 | inactive | inactive | 6.5 | 1910 | inactive | selectivity ratio [14]: 19; selectivity ratio [15]: 85; Activity (Human respirovirus 3): inactive
Nc1ccn(C[C@@H](CO)OCP(=O)(O)O)c(=O)n1 [CIDOFOVIR] | – | – | > 300 | 4.6 | – | – | – | – | – | 6.5 | – | – | > 300 | – | 21.3 | – | – | 4.1 | – | – | –
Nc1nc2c(ncn2COCCO)c(=O)[nH]1 [ACYCLOVIR] | – | – | > 440 | 94 | – | – | – | – | – | 1.2 | – | – | > 440 | – | > 250 | – | – | 0.7 | – | – | –
CCCCCCCCCCCCCCCOCCCOP(=O)(C/C=C/Cn1cc(C)c(=O)[nH]c1=O)OCOC(=O)OC(C)C (stereo not given) | > 6 | inactive | 30 | > 152 | inactive | > 6 | inactive | > 6 | inactive | > 152 | inactive | inactive | 14.7 | inactive | – | inactive | inactive | > 152 | > 6000 | inactive | Activity (Human respirovirus 3): inactive
Cc1cn(C/C=C/CP(=O)(OCOC(=O)C(C)C)OCOC(=O)C(C)C)c(=O)[nH]c1=O | 102 | inactive | > 200 | 2.8 | inactive | 83 | inactive | 0.45 | inactive | 4.2 | inactive | inactive | 36 | inactive | > 200 | inactive | inactive | 6.1 | 1260 | inactive | selectivity ratio [14]: 29; selectivity ratio [15]: 80; Activity (Human respirovirus 3): inactive
Nc1nc(O)c2ncn(COC(CO)CO)c2n1 [GANCICLOVIR] | 5.63 | – | ≥ 350 | – | – | 4.05 | – | – | – | – | – | – | > 350 | – | – | – | – | – | – | – | –
O=c1[nH]c(=O)n([C@H]2C[C@H](O)[C@@H](CO)O2)cc1/C=C/Br [BRIVUDINE] | – | – | > 300 | 420 | – | – | – | ≥ 93.8 | – | 0.081 | – | – | > 300 | – | 10.8 | – | – | 169 | – | – | selectivity ratio [14]: > 21400; selectivity ratio [15]: > 3
